Experimental data taken from ChEMBL document CHEMBL1157414, “Cytotoxic dihydroagarofuranoid sesquiterpenes from the seeds of Celastrus orbiculatus” (J Nat Prod, 2008).

system: HL-60; assay: Cytotoxicity against human HL60 cells at 10 uM after 72 hrs by MTT assay; assay type: functional; details: not given
Outline: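 MTT was added for 4 h at 37 °C, followed by extraction buffer (10% SDS, 5% isobutanol, 0.01 M HCl) overnight at 37 °C. Absorbance was read at 570 nm, with etoposide as positive control.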

Compound | Activity
CC(=O)O[C@H]1CC[C@@H](CO)[C@]23OC(C)(C)[C@H](C[C@H](OC(=O)c4ccccc4)[C@]12C)[C@H]3OC(=O)c1ccccc1 | <50%
CC(=O)O[C@H]1C[C@](C)(O)[C@@]23C[C@@H](C[C@H](OC(=O)/C=C/c4ccccc4)[C@]2(C)[C@H]1OC(C)=O)C(C)(C)O3 | <50%
CC(=O)O[C@@H]1[C@@H]2[C@@H](OC(C)=O)[C@]3(OC2(C)C)[C@H](C)CC[C@H](O)[C@@]3(C)[C@@H]1OC(=O)c1ccccc1 | <50%
CC(=O)O[C@@H]1[C@H]2C[C@H](OC/C=C/c3ccccc3)[C@]3(C)[C@@H](OC(C)=O)[C@@H](O)C[C@@H](C)[C@@]13OC2(C)C | <50%
CC(=O)O[C@@H]1[C@@H]2[C@@H](OC(C)=O)[C@]3(OC2(C)C)[C@H](C)CC[C@H](OC(=O)c2ccccc2)[C@@]3(C)[C@@H]1OC(=O)c1ccccc1 | <50%
CC(=O)O[C@@H]1[C@H]2C[C@H](OC/C=C/c3ccccc3)[C@]3(C)[C@@H](OC(C)=O)[C@@H](OC(=O)c4ccccc4)C[C@@H](C)[C@@]13OC2(C)C | <50%
CC(=O)O[C@@H]1[C@H]2[C@@H](OC(=O)c3ccccc3)[C@H](OC(=O)c3ccccc3)[C@]3(C)[C@@H](OC(=O)c4ccccc4)CC[C@@H](C)[C@@]13OC2(C)C | <50%
C[C@@H]1CC[C@H](OC(=O)c2ccccc2)[C@@]2(C)[C@H](OC(=O)c3ccccc3)[C@H](OC(=O)c3ccccc3)[C@@H]3[C@@H](O)[C@]12OC3(C)C | <50%
CC(=O)O[C@@H]1[C@H]2[C@@H](O)[C@@H](OC(=O)c3ccccc3)[C@]3(C)[C@@H](O)CC[C@@H](C)[C@@]13OC2(C)C | <50%
CC(=O)O[C@H]1CC[C@@H](C)[C@]23OC(C)(C)[C@H](C[C@H](OC(=O)c4ccccc4)[C@]12C)[C@H]3O | <50%

system: HL-60; assay: Cytotoxicity against human HL60 cells after 72 hrs by MTT assay; assay type: functional, cell-based; details: HL-60, 72 h
Outline: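 HL-60 human leukemia cells were plated in 96-well plates and exposed in triplicate to graded concentrations for 72 h. MTT was added for 4 h at 37 °C, then extraction buffer (10% SDS, 5% isobutanol, 0.01 M HCl) overnight at 37 °C. Absorbance was read at 570 nm.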

Compound | IC50
CC(=O)O[C@H]1C[C@@H](C)[C@@]23C[C@@H](C[C@H](OC(C)=O)[C@]2(C)[C@H]1OC/C=C/c1ccccc1)C(C)(C)O3 | 3.3 µM
CC(=O)O[C@@H]1[C@H]2[C@@H](O)[C@@H](OC(=O)c3ccccc3)[C@]3(C)[C@@H](OC/C=C/c4ccccc4)CC[C@@H](C)[C@@]13OC2(C)C | 8.3 µM
CC(=O)O[C@H]1C[C@@H]2[C@@H](OC(=O)c3ccccc3)[C@]3(OC2(C)C)[C@H](C)CC[C@H](OC(=O)c2ccccc2)[C@@]13C | 2.8 µM
CC(=O)O[C@@H]1[C@@H]2[C@@H](OC(C)=O)[C@]3(OC2(C)C)[C@H](C)CC[C@H](OC(C)=O)[C@@]3(C)[C@H]1OC(=O)c1ccccc1 | 6.8 µM
CCCC(=O)O[C@@H]1[C@@H]2[C@@H](OC(C)=O)[C@]3(OC2(C)C)[C@H](C)CC[C@H](OC(=O)c2ccccc2)[C@@]3(C)[C@@H]1OC(=O)c1ccccc1 | 5.3 µM
